Assays:
A549 = test: Cytotoxicity against human A549 cells assessed as growth inhibition after 48 hrs by resazurin assay; type: functional, cell-based; conditions: A549, 48 h
How it was run: (§1)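 Human lung carcinoma A549, colon adenocarcinoma DLD-1 and normal skin fibroblast WS1 cells were tested by resazurin reduction, following an earlier-published protocol. Values are IC50, the concentration inhibiting 50% of cell growth. Etoposide served as the positive control.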

[1] = Cytotoxicity against human DLD1 cells assessed as growth inhibition after 48 hrs by resazurin assay; type: functional, cell-based; conditions: DLD-1, 48 h; how it was run: as §1
[2] = Cytotoxicity against human WS1 cells assessed as growth inhibition after 48 hrs by resazurin assay; type: cell-based; conditions: WS1, 48 h; how it was run: as §1

| Structure (SMILES) | IC50 (A549) [µM] | IC50 [1] [µM] | IC50 [2] [µM] |
| --- | --- | --- | --- |
| C=C(C)[C@@H]1CC=C2[C@@H](CC[C@]23C(=C)CC[C@@]3(C)[C@H](C)CC(=O)[C@H]2CC(CCC=C(C)C)=CC[C@]2(C)C(=O)O)[C@@]1(C)CCC(=O)O | > 10 | > 10 | > 10 |
| C=C(C)[C@@H]1CC=C2[C@@H](CC[C@]23C(=C)CC[C@@]3(C)[C@H](C)CC(=O)[C@@H]2CC(CCC=C(C)C)=CC[C@@]2(C)C(=O)O)[C@@]1(C)CCC(=O)O | > 10 | > 10 | > 10 |
| C=C(C)[C@@H]1C=CC2=C3CC[C@@](C)([C@H](C)CC(=O)[C@@H]4CC=C(CCC=C(C)C)C[C@@]4(C)C(=O)O)[C@]3(C)CC[C@H]2[C@@]1(C)CCC(=O)OC | 6.7 | > 10 | > 10 |
| C=C(C)[C@@H]1CC=C2[C@@H](CC[C@]23C(=C)CC[C@@]3(C)[C@H](C)CC(=O)[C@H]2CC(CCC=C(C)C)=CC[C@]2(C)C(=O)O)[C@@]1(C)CCC(=O)OC | 7.2 | > 10 | > 10 |
| COc1cc([C@@H]2c3cc4c(cc3[C@@H](O[C@@H]3O[C@@H]5CO[C@@H](C)O[C@H]5[C@H](O)[C@H]3O)[C@H]3COC(=O)[C@H]23)OCO4)cc(OC)c1O [ETOPOSIDE] | 1.7 | 2 | > 10 |
| C=C(C)[C@@H]1C=CC2=C3CC[C@@](C)([C@H](C)CC(=O)[C@H]4CC=C(CCC=C(C)C)C[C@]4(C)C(=O)O)[C@]3(C)CC[C@H]2[C@@]1(C)CCC(=O)O | > 10 | > 10 | > 10 |
| C=C(C)[C@@H]1CC=C2[C@@H](CC[C@]3(C)[C@@H]([C@H](C)CC(=O)[C@@H]4CC=C(CCC=C(C)C)C[C@@]4(C)C(=O)O)CC[C@@]23C)[C@@]1(C)CCC(=O)O | > 10 | > 10 | > 10 |
| C=C(C)[C@@H]1C=CC2=C3CC[C@@](C)([C@H](C)CC(=O)[C@H]4CC(CCC=C(C)C)=CC[C@]4(C)C(=O)O)[C@]3(C)CC[C@H]2[C@@]1(C)CCC(=O)O | 9 | > 10 | > 10 |
| C=C(C)[C@@H]1C=CC2=C3CC[C@@](C)([C@H](C)CC(=O)[C@@H]4CC=C(CCC=C(C)C)C[C@@]4(C)C(=O)O)[C@]3(C)CC[C@H]2[C@@]1(C)CCC(=O)O | 10 | > 10 | > 10 |
| C=C(C)[C@@H]1C=CC2=C3CC[C@@](C)([C@H](C)CC(=O)[C@@H]4CC(CCC=C(C)C)=CC[C@@]4(C)C(=O)O)[C@]3(C)CC[C@H]2[C@@]1(C)CCC(=O)O | > 10 | > 10 | > 10 |

From ChEMBL document CHEMBL3758111, “DFT Calculations and ROESY NMR Data for the Diastereochemical Characterization of Cytotoxic Tetraterpenoids from the Oleoresin of Abies balsamea” (J Nat Prod, 2015)
